Consider three compounds from ChEMBL document CHEMBL5385966, “Synthesis and biological evaluation of new naphthalimide-thiourea derivatives as potent antimicrobial agents active against multidrug-resistant Staphylococcus aureus and Mycobacterium tuberculosis” (RSC Med Chem, 2024).

One data set concerns Pseudomonas aeruginosa. The data set is described as follows: Antibacterial activity against Pseudomonas aeruginosa ATCC 27853 assessed as bacterial growth inhibition incubated for 16 to 18 hrs by CLSI based antibiotic susceptibility testing method. The settings on record: time 16-18 hrs. In kind it is functional, organism-based. In a few lines:
(§1)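 Broth microdilution in cation-adjusted Mueller-Hinton broth. Compounds were tested at […], with levofloxacin as reference and medium-only controls. Plates were incubated at 37 °C for 16-18 h. MIC was the lowest concentration with no visible growth; three independent determinations, each in duplicate.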

Data set [1] deals with Staphylococcus aureus. The data set is described as follows: Antibacterial activity against methicillin/ceftriaxone/meropenem-resistant Staphylococcus aureus NRS10191 clinical isolate assessed as bacterial growth inhibition incubated for 16 to 18 hrs by CLSI based antibiotic susceptibility testing method. In kind it is functional. The settings on record: time 16-18 hrs. In a few lines:
as §1

Data set [2] relates to Staphylococcus aureus. The data set is described as follows: Antibacterial activity against methicillin/ceftriaxone/meropenem/gentamycin/linezolid-resistant Staphylococcus aureus NRS10119 clinical isolate assessed as bacterial growth inhibition incubated for 16 to 18 hrs by CLSI based antibiotic susceptibility testing method. In kind it is functional. The settings on record: time 16-18 hrs. In a few lines: as §1

The next data set has as its system Acinetobacter baumannii. The data set is described as follows: Antibacterial activity against Acinetobacter baumannii BAA 1605 assessed as bacterial growth inhibition incubated for 16 to 18 hrs by CLSI based antibiotic susceptibility testing method. In kind it is functional, organism-based. The settings on record: time 16-18 hrs. In a few lines:
as §1

In data set [3] the test system is Staphylococcus aureus. Put plainly: Antibacterial activity against methicillin/ceftriaxone/meropenem/vancomycin/teicoplanin-resistant Staphylococcus aureus VRS4 clinical isolate assessed as bacterial growth inhibition incubated for 16 to 18 hrs by CLSI based antibiotic susceptibility testing method. In kind it is functional. The settings on record: time 16-18 hrs. In a few lines:
as §1

In data set [4] the test system is Staphylococcus aureus. The data set is described as follows: Antibacterial activity against methicillin/ceftriaxone/meropenem/gentamycin/linezolid-resistant Staphylococcus aureus NRS10100 clinical isolate assessed as bacterial growth inhibition incubated for 16 to 18 hrs by CLSI based antibiotic susceptibility testing method. In kind it is functional. The settings on record: time 16-18 hrs. In a few lines: as §1

The test system of data set [5] is Staphylococcus aureus. The data set is described as follows: Antibacterial activity against methicillin/ceftriaxone/meropenem-resistant Staphylococcus aureus NRS10193 clinical isolate assessed as bacterial growth inhibition incubated for 16 to 18 hrs by CLSI based antibiotic susceptibility testing method. The settings on record: time 16-18 hrs. In kind it is functional. In a few lines:
as §1

The test system of data set [6] is Staphylococcus aureus. Put plainly: Antibacterial activity against methicillin/ceftriaxone/meropenem/gentamycin/vancomycin/teicoplanin-resistant Staphylococcus aureus VRS1 clinical isolate assessed as bacterial growth inhibition incubated for 16 to 18 hrs by CLSI based antibiotic susceptibility testing method. In kind it is functional. The settings on record: time 16-18 hrs. In a few lines: as §1

The subject of data set [7] is Staphylococcus aureus. The data set is described as follows: Antibacterial activity against methicillin-sensitive Staphylococcus aureus ATCC 29213 clinical isolate assessed as bacterial growth inhibition incubated for 16 to 18 hrs by CLSI based antibiotic susceptibility testing method. In kind it is functional. The settings on record: time 16-18 hrs. In a few lines: as §1

Data set [8] is described as follows: Cytotoxicity against African green monkey Vero cells by MTT assay. The settings on record: chlorocebus sabaeus. In kind it is toxicity, cell-based. In a few lines: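 Vero cells were seeded at ~10³ per well at 37 °C, 5% CO2. After 24 h, compounds were added at 5-100 mg/L for 72 h. […] was added for 4 h, formazan was dissolved in DMSO and read at 540 nm. CC50 was taken as the lowest concentration reducing viability by 50%; doxorubicin was the positive control; triplicate.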

Data set [9] deals with Staphylococcus aureus. Put plainly: Antibacterial activity against methicillin/ceftriaxone-resistant Staphylococcus aureus NRS10194 clinical isolate assessed as bacterial growth inhibition incubated for 16 to 18 hrs by CLSI based antibiotic susceptibility testing method. The settings on record: time 16-18 hrs. In kind it is functional. In a few lines:
as §1

Data set [10] concerns Staphylococcus aureus. Put plainly: Antibacterial activity against methicillin/ceftriaxone/meropenem/vancomycin/teicoplanin-resistant Staphylococcus aureus VRS12 clinical isolate assessed as bacterial growth inhibition incubated for 16 to 18 hrs by CLSI based antibiotic susceptibility testing method. In kind it is functional. The settings on record: time 16-18 hrs. In a few lines:
as §1

In another data set the test system is Escherichia coli. The data set is described as follows: Antibacterial activity against Escherichia coli ATCC 25922 assessed as bacterial growth inhibition incubated for 16 to 18 hrs by CLSI based antibiotic susceptibility testing method. In kind it is functional, organism-based. The settings on record: time 16-18 hrs. In a few lines:
as §1

A further data set relates to Mycobacteroides chelonae. The data set is described as follows: Antimycobacterial activity against Mycobacteroides chelonae ATCC 35752 assessed as bacterial growth inhibition incubated for 72 hrs by resazurin dye based broth microdilution method. In kind it is functional, organism-based. In a few lines:
(§2)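 Broth microdilution in Middlebrook 7H9 with 10% ADC-Tween-80 (0.2% glycerol, 0.05% Tween-80), inoculum ~10⁶ cfu/mL. Compounds came from 10 mg/mL DMSO stocks and were tested as two-fold serial dilutions at 37 °C, 7 days for M. tuberculosis H37Rv and 72 h for NTM. Growth was read visually with PrestoBlue resazurin dye; MIC was the lowest concentration preventing growth. Triplicate determinations, each in duplicate.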

Data set [11] relates to Staphylococcus aureus. The data set is described as follows: Antibacterial activity against methicillin/ceftriaxone/meropenem-resistant Staphylococcus aureus NRS10129 clinical isolate assessed as bacterial growth inhibition incubated for 16 to 18 hrs by CLSI based antibiotic susceptibility testing method. In kind it is functional. The settings on record: time 16-18 hrs. In a few lines:
as §1

Data set [12] has as its system Mycobacterium tuberculosis. Put plainly: Antimycobacterial activity against Mycobacterium tuberculosis H37Rv ATCC 27294 assessed as bacterial growth inhibition incubated for 7 days by resazurin dye based broth microdilution method. The settings on record: H37Rv ATCC 27294, 168 h, time 7 day. In kind it is functional. In a few lines: as §2
The test system of data set [13] is Staphylococcus aureus. Put plainly: Antibacterial activity against methicillin/ceftriaxone/meropenem-resistant Staphylococcus aureus NRS10186 clinical isolate assessed as bacterial growth inhibition incubated for 16 to 18 hrs by CLSI based antibiotic susceptibility testing method. In kind it is functional. The settings on record: time 16-18 hrs. In a few lines:
as §1

The subject of the next data set is Klebsiella pneumoniae. The data set is described as follows: Antibacterial activity against Klebsiella pneumoniae BAA 1705 assessed as bacterial growth inhibition incubated for 16 to 18 hrs by CLSI based antibiotic susceptibility testing method. In kind it is functional, organism-based. The settings on record: time 16-18 hrs. In a few lines:
as §1

The test system of data set [14] is Staphylococcus aureus. Put plainly: Antibacterial activity against methicillin/ceftriaxone/meropenem-resistant Staphylococcus aureus NRS10198 clinical isolate assessed as bacterial growth inhibition incubated for 16 to 18 hrs by CLSI based antibiotic susceptibility testing method. In kind it is functional. The settings on record: time 16-18 hrs. In a few lines: as §1

Data set [15] relates to Staphylococcus aureus. The data set is described as follows: Antibacterial activity against Staphylococcus aureus ATCC 29213 assessed as bacterial growth inhibition incubated for 16 to 18 hrs by CLSI based antibiotic susceptibility testing method. The settings on record: time 16-18 hrs. In kind it is functional. In a few lines:
as §1

The test system of data set [16] is Mycobacteroides abscessus. Put plainly: Antimycobacterial activity against Mycobacterium abscessus ATCC 19977 assessed as bacterial growth inhibition incubated for 72 hrs by resazurin dye based broth microdilution method. In kind it is functional, organism-based. In a few lines:
as §2

Data set [17] can be described thus: Selectivity index, ratio of CC50 for African green monkey Vero cells to MIC for Staphylococcus aureus ATCC 29213. The settings on record: read-out: Selectivity Index. In kind it is toxicity, cell-based.
For data set [18], the system named is Staphylococcus aureus. The data set is described as follows: Antibacterial activity against methicillin/ceftriaxone/meropenem-resistant Staphylococcus aureus NRS10192 clinical isolate assessed as bacterial growth inhibition incubated for 16 to 18 hrs by CLSI based antibiotic susceptibility testing method. In kind it is functional. The settings on record: time 16-18 hrs. In a few lines:
as §1

The subject of data set [19] is Mycolicibacterium fortuitum. Put plainly: Antimycobacterial activity against Mycobacterium fortuitum ATCC 6841 assessed as bacterial growth inhibition incubated for 72 hrs by resazurin dye based broth microdilution method. In kind it is functional, organism-based. In a few lines:
as §2

In brackets after ≈: the same amount, converted by molar mass. Activity calls are given as the source filed them. The rule behind the calls is not given here.

`O=C(CN1C(=O)c2cccc3cccc(c23)C1=O)NC1CCN(C(=S)NC2CCCCC2)CC1`: the “growth inhibition (GI)” value (in the data set with Pseudomonas aeruginosa; in the data set on Acinetobacter baumannii; with Escherichia coli; in the data set with Mycobacteroides chelonae; in the data set with Klebsiella pneumoniae; in data set [16]) was “inactive” in each case. Besides, in data set [19], the “growth inhibition (GI)” value is “inactive”. Further, the MIC is 0.125 µg/mL (≈ 0.261 µM) in the data set on Staphylococcus aureus [1]; 0.125 µg/mL (≈ 0.261 µM) in the data set on Staphylococcus aureus [2]; 0.25 µg/mL (≈ 0.522 µM) in the data set on Staphylococcus aureus [3]; 0.25 µg/mL (≈ 0.522 µM) with Staphylococcus aureus [4]; 0.125 µg/mL (≈ 0.261 µM) with Staphylococcus aureus [5]; 0.5 µg/mL (≈ 1.04 µM) in the data set with Staphylococcus aureus [6]. In addition, the MIC in the data set on Staphylococcus aureus [7] was 0.25 µg/mL (≈ 0.522 µM); with Staphylococcus aureus [9], 0.25 µg/mL (≈ 0.522 µM); with Staphylococcus aureus [10], 0.25 µg/mL (≈ 0.522 µM); in the data set on Staphylococcus aureus [11], 0.5 µg/mL (≈ 1.04 µM); in data set [12] it was over 64 µg/mL; in the data set on Staphylococcus aureus [13], 0.125 µg/mL (≈ 0.261 µM). The minimal inhibitory concentration (MIC) with Staphylococcus aureus [14], in the data set with Staphylococcus aureus [15] and in the data set with Staphylococcus aureus [18] was 0.25 µg/mL (≈ 0.522 µM) each time. The CC50 in data set [8] was over 10 µg/mL. Besides, in data set [17], the selectivity ratio was over 40.

On to `O=C1c2cccc3cccc(c23)C(=O)N1CCN1CCN(C(=S)Nc2ccccc2)CC1`, for which the “growth inhibition (GI)” value (with Pseudomonas aeruginosa; with Acinetobacter baumannii; in the data set on Escherichia coli; in the data set with Mycobacteroides chelonae; with Klebsiella pneumoniae; in [16]) was “inactive” each time. The “growth inhibition (GI)” value in [19] is “inactive”. The MIC in the data set with Staphylococcus aureus [1] is 2 µg/mL (≈ 4.5 µM); in the data set on Staphylococcus aureus [2], 4 µg/mL (≈ 9 µM); in the data set with Staphylococcus aureus [3], 2 µg/mL (≈ 4.5 µM); with Staphylococcus aureus [4], 4 µg/mL (≈ 9 µM); in the data set on Staphylococcus aureus [5], 2 µg/mL (≈ 4.5 µM); in the data set on Staphylococcus aureus [6] it was 4 µg/mL (≈ 9 µM). For the same compound, the MIC in the data set with Staphylococcus aureus [7] is 4 µg/mL (≈ 9 µM); in the data set on Staphylococcus aureus [9], 4 µg/mL (≈ 9 µM); in the data set with Staphylococcus aureus [10] it was 4 µg/mL (≈ 9 µM); with Staphylococcus aureus [11] it was 4 µg/mL (≈ 9 µM); in data set [12], over 64 µg/mL; with Staphylococcus aureus [13] it was 4 µg/mL (≈ 9 µM). Moreover, the minimal inhibitory concentration (MIC) with Staphylococcus aureus [14], in the data set on Staphylococcus aureus [15] and in the data set on Staphylococcus aureus [18] was 2 µg/mL (≈ 4.5 µM) each time. This compound displayed a CC50 in data set [8] of over 100 µg/mL. For the same compound, in data set [17], the selectivity ratio is over 50.

As for `O=C(CCN1C(=O)c2cccc3cccc(c23)C1=O)N1CCN(C(=S)NC2CCCCC2)CC1`, the “growth inhibition (GI)” value (in the data set on Pseudomonas aeruginosa; with Acinetobacter baumannii; in the data set on Escherichia coli; in the data set on Mycobacteroides chelonae; with Klebsiella pneumoniae; in data set [16]) was “inactive” in each case. For the same compound, in [19], the “growth inhibition (GI)” value is “inactive”. The MIC in the data set on Staphylococcus aureus [1] was determined as 2 µg/mL (≈ 4.18 µM); in the data set with Staphylococcus aureus [2], 2 µg/mL (≈ 4.18 µM); with Staphylococcus aureus [3], 1 µg/mL (≈ 2.09 µM); in the data set with Staphylococcus aureus [4], 4 µg/mL (≈ 8.36 µM); in the data set with Staphylococcus aureus [5] it was 4 µg/mL (≈ 8.36 µM); with Staphylococcus aureus [6], 2 µg/mL (≈ 4.18 µM). Also, the MIC in the data set with Staphylococcus aureus [7] was 2 µg/mL (≈ 4.18 µM); in the data set on Staphylococcus aureus [9], 2 µg/mL (≈ 4.18 µM); in the data set with Staphylococcus aureus [10], 2 µg/mL (≈ 4.18 µM); in the data set with Staphylococcus aureus [11], 2 µg/mL (≈ 4.18 µM); in [12], over 64 µg/mL; in the data set on Staphylococcus aureus [13], 1 µg/mL (≈ 2.09 µM). Also, the MIC in the data set with Staphylococcus aureus [14], in the data set on Staphylococcus aureus [15] and in the data set on Staphylococcus aureus [18] was 1 µg/mL (≈ 2.09 µM) throughout. Further, the CC50 in [8] was over 50 µg/mL. Further, the selectivity ratio in data set [17] was over 50.
